Results on 20 compounds are retold here after ChEMBL document CHEMBL1770136, “A class of novel N-isoquinoline-3-carbonyl-L-amino acid benzylesters: synthesis, anti-tumor evaluation and 3D QSAR analysis” (Eur J Med Chem, 2011).

In one series the test system is HL-60. As to the kind of experiment: Antiproliferative activity against human HL60 cells after 48 hrs by MTT assay. Format: functional, cell-based. The conditions noted are these: HL-60, 48 h. A digest of the protocol: (§1)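 MTT assay in 96-well cultures; HL-60 or HeLa cells at 1×10^4/ml in RPMI-1640 with 10% FCS, penicillin and streptomycin, 37 °C, 5% CO2. After 24 h, medium renewed with compound (final 1 mM to 1 nM) for 48 h, then renewed again for 4 h. Residue dissolved in DMSO, absorbance read; inhibition = (C−T)/C, IC50 computed.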

The next series relates to HeLa. As to the kind of experiment: Antiproliferative activity against human HeLa cells after 48 hrs by MTT assay. Format: functional, cell-based. The essentials: as §1
In series [1] the test system is CCRF S-180. As to the kind of experiment: Antitumor activity against mouse S180 cells xenografted in ICR mouse assessed as tumor growth inhibition at 100 umol/kg/day, ip qd for 7 days measured 24 hrs after last dose relative to control. Format: functional. The conditions noted are these: CCRF S-180, ip. A digest of the protocol:
(§2)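 Male ICR mice, 10–12 weeks old. S180 cells from serially passaged ascites; 1×10^7 viable cells in 0.2 ml saline injected subcutaneously at right oxter. Dosing began 24 h later, 10 per group. Daily i.p. dose of 100 µmol/kg in 0.2 ml saline for 7 days; saline and i.p. cytarabine as controls. Tumors excised and weighed 24 h after last dose; inhibition calculated versus saline group.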

Series [2] can be described thus: Apparent permeability from apical to basolateral side of human Caco2 cells up to 120 mins by HPLC analysis. In kind it is ADME, cell-based. The conditions noted are these: Caco-2. The essentials: (§3)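 Caco-2 monolayers on polycarbonate transwell filters, TEER about 700 Ω cm², rechecked after each test. Compounds in HBSS at final 4 mM on the donor side, 37 °C. Receiver side sampled at 30, 60, 90 and 120 min and measured by HPLC. Papp = dQ/dt·1/(A·C0), area 1 cm²; n = 4.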
In general terms: Caco-2 monolayers are a common model of the intestinal barrier.

The nature of series [3]: Apparent permeability from basolateral to apical side of human Caco2 cells up to 120 mins by HPLC analysis. Format: ADME, cell-based. The conditions noted are these: Caco-2. A digest of the protocol:
as §3

The subject of series [4] is CCRF S-180. As to the kind of experiment: Antitumor activity against mouse S180 cells xenografted in ICR mouse assessed as decrease of tumor weight at 1 umol/kg, po qd for 7 days measured 24 hrs after last dose. In kind it is functional. The essentials:
(§4)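 S180 solid tumors started as 1×10^7 ascites-derived cells s.c. in male ICR mice, 10–12 weeks old. From 24 h, oral doses of 1, 10 or 100 µmol/kg/day in 0.2 ml saline for 7 days; oral saline negative control, i.p. cytarabine 100 µmol/kg positive control. Tumors weighed 24 h after last dose; n = 12 per table footnote.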

Series [5] deals with CCRF S-180. As to the kind of experiment: Antitumor activity against mouse S180 cells xenografted in ICR mouse assessed as decrease of tumor weight at 10 umol/kg, po qd for 7 days measured 24 hrs after last dose. Format: functional. The essentials: as §4
The subject of series [6] is CCRF S-180. As to the kind of experiment: Antitumor activity against mouse S180 cells xenografted in ICR mouse assessed as decrease of tumor weight at 100 umol/kg, po qd for 7 days measured 24 hrs after last dose. Format: functional. The essentials:
as §4

Series [7] relates to Mus musculus. As to the kind of experiment: Neurotoxicity in ICR mouse assessed as neurotoxic behavior at 15 to 540 mg/kg, po after 7 days. Also on record: dose 15-540 mg/kg, route oral. In kind it is toxicity, organism-based. The conditions noted are these: in vivo, 168 h. A digest of the protocol: (§5)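 Healthy mice were given the compound orally at 15, 90 and 540 mg/kg and observed for 7 days for neurotoxic signs (tremor, twitch, jumping, tetanus, supination) and for deaths. Organs were examined by necropsy on day 7.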

Series [8] concerns Mus musculus. As to the kind of experiment: Acute toxicity in ICR mouse assessed as changes in organs at 15 to 540 mg/kg, po after 7 days by necropsy analysis. Format: organism-based. Also on record: dose 15-540 mg/kg, route oral. The conditions noted are these: in vivo, 168 h. The essentials: as §5
Series [9] is described as follows: Acute toxicity in po dosed ICR mouse assessed as changes in organs after 7 days by necropsy analysis. In kind it is organism-based. The conditions noted are these: in vivo. The essentials: as §5
The nature of series [10]: Acute toxicity in ICR mouse assessed as mouse survival at 540 mg/kg, po. The conditions noted are these: in vivo, read-out: Activity. In kind it is organism-based. Further details: dose 540 mg/kg, route oral. The essentials:
as §5

Series [11] concerns CCRF S-180. As to the kind of experiment: Antitumor activity against mouse S180 cells xenografted in ICR mouse assessed as decrease of tumor weight at 100 umol/kg, ip qd for 7 days measured 24 hrs after last dose. In kind it is functional. A digest of the protocol:
as §2

pIC50: −log10 of the molar value.

As a reminder, the pIC50 is −log10 of the IC50, conventionally taken in molar units. A low value points to a high IC50. The inhibition in vivo is the change of the read-out against control, counted positive when it falls. As a reminder, the Papp A→B is the apparent permeability from the apical to the basolateral side of a cell layer. As a reminder, the Papp B→A is the apparent permeability from the basolateral to the apical side of a cell layer. With `O=C(O)c1cc2ccccc2cn1`, the pIC50 was 6.02 in the series on HL-60 and 5.88 in the series with HeLa. Further, the inhibition in vivo at 100 µmol/kg in the series on CCRF S-180 [1] is 11.5%. Moreover, the apical-to-basolateral permeability (Papp A→B) at 2 h in series [2] amounted to 9.47 ×10⁻⁶ cm/s. In series [3], the apparent permeability from basolateral to apical (Papp B→A) at 2 h was found to be 9.28 ×10⁻⁶ cm/s.
In the case of `C[C@H](NC(=O)c1cc2ccccc2cn1)C(=O)OCc1ccccc1`, the figures for the pIC50 in the series on HL-60 and with HeLa were 7.07 and 6.81, respectively. Further, in the series on CCRF S-180 [1], the inhibition in vivo at 100 µmol/kg turned out to be 40.6%.
For `CC(C)[C@H](NC(=O)c1cc2ccccc2cn1)C(=O)OCc1ccccc1` the same measures were 7.10, 6.93 and 29.7%.
As for `CC[C@@H](C)[C@H](NC(=O)c1cc2ccccc2cn1)C(=O)OCc1ccccc1`, the pIC50 in the series with HL-60 is 7.02; with HeLa, 6.73. The inhibition in vivo at 100 µmol/kg in the series with CCRF S-180 [1] stood at 20.9%.
Turning to `O=C(N[C@@H](Cc1c[nH]c2ccccc12)C(=O)OCc1ccccc1)c1cc2ccccc2cn1`, the negative-log IC50 (pIC50) with HL-60 is 7.18; in the series on HeLa it was 6.40. The inhibition in vivo at 100 µmol/kg in the series with CCRF S-180 [1] turned out to be 36.9%.
As to `O=C(N[C@@H](CO)C(=O)OCc1ccccc1)c1cc2ccccc2cn1`, the values for the pIC50 in the series with HL-60 and in the series with HeLa were 7.15 and 6.87, respectively. Besides, in the series on CCRF S-180 [1], the inhibition in vivo at 100 µmol/kg came to 40.4%.
Take `O=C(N[C@@H](Cc1ccc(O)cc1)C(=O)OCc1ccccc1)c1cc2ccccc2cn1`: the pIC50 is 7.00 in the series on HL-60 and 6.29 in the series on HeLa. In addition, the inhibition in vivo at 100 µmol/kg in the series with CCRF S-180 [1] worked out at 28%.
Turning to `O=C(OCc1ccccc1)[C@@H]1CCCN1C(=O)c1cc2ccccc2cn1`, the pIC50 is 7.27 with HL-60 and 7.06 in the series on HeLa. For the same compound, the inhibition in vivo at 100 µmol/kg with CCRF S-180 [1] was 44.5%. The values for the Activity with CCRF S-180 [4], with CCRF S-180 [5] and with CCRF S-180 [6] were 1.661 g, 1.243 g and 1.021 g, respectively.
For `NC(=O)CC[C@H](NC(=O)c1cc2ccccc2cn1)C(=O)OCc1ccccc1`, the pIC50 in the series with HL-60 was 7.35; with HeLa it was 6.74. Moreover, in the series with CCRF S-180 [1], the inhibition in vivo at 100 µmol/kg was found to be 11.9%.
Turning to `O=C(N[C@@H](Cc1c[nH]cn1)C(=O)OCc1ccccc1)c1cc2ccccc2cn1`, the negative-log IC50 (pIC50) was 7.06 in the series on HL-60 and 6.58 with HeLa. For the same compound, in the series with CCRF S-180 [1], the inhibition in vivo at 100 µmol/kg came to 24.3%.
For `NCCCC[C@H](NC(=O)c1cc2ccccc2cn1)C(=O)OCc1ccccc1` the same measures were 7.17, 6.71 and 17.1%.
Regarding `O=C(C[C@H](NC(=O)c1cc2ccccc2cn1)C(=O)OCc1ccccc1)OCc1ccccc1`, the pIC50 with HL-60 is 7.13; in the series with HeLa, 6.39. Besides, the inhibition in vivo at 100 µmol/kg with CCRF S-180 [1] stood at 37.5%.
The like results for `O=C(CC[C@H](NC(=O)c1cc2ccccc2cn1)C(=O)OCc1ccccc1)OCc1ccccc1` were, in that order, 7.08, 6.67 and 25.2%.
Regarding `O=C(N[C@@H](Cc1ccccc1)C(=O)OCc1ccccc1)c1cc2ccccc2cn1`, the negative-log IC50 (pIC50) with HL-60 is 7.04; with HeLa, 6.82. For the same compound, the inhibition in vivo at 100 µmol/kg with CCRF S-180 [1] worked out at 30.1%.
What is called LD50 is the dose expected to kill half of the subjects tested. On to `C[C@H](O)[C@H](NC(=O)c1cc2ccccc2cn1)C(=O)OCc1ccccc1`, for which the figures for the negative logarithm of the IC50 (pIC50) in the series on HL-60 and with HeLa were 7.21 and 7.01, respectively. In addition, the inhibition in vivo at 100 µmol/kg in the series with CCRF S-180 [1] stood at 54.4%. For the same compound, the Activity in the series on CCRF S-180 [4] was 1.315 g; in the series with CCRF S-180 [5] it was 1.184 g; in the series on CCRF S-180 [6], 0.802 g; with Mus musculus [7], “Non-toxic”; in the series with Mus musculus [8] it was “Non-toxic”. In addition, the apparent permeability from apical to basolateral (Papp A→B) at 2 h in series [2] was found to be 18.6 ×10⁻⁶ cm/s. The Papp B→A at 2 h in series [3] is 7.05 ×10⁻⁶ cm/s. The LD50 at 168 h in series [9] was > 540 mg/kg. The survival in series [10] came to 100%.
In the case of `CSCC[C@H](NC(=O)c1cc2ccccc2cn1)C(=O)OCc1ccccc1`, the pIC50 was 7.35 in the series on HL-60 and 6.51 with HeLa. Besides, the inhibition in vivo at 100 µmol/kg in the series on CCRF S-180 [1] was found to be 39.6%.
Turning to `O=C(CNC(=O)c1cc2ccccc2cn1)OCc1ccccc1`, the negative-log IC50 (pIC50) with HL-60 is 7.24; in the series with HeLa it was 6.71. Also, the inhibition in vivo at 100 µmol/kg in the series on CCRF S-180 [1] was 16.1%.
In the case of `CC(C)C[C@H](NC(=O)c1cc2ccccc2cn1)C(=O)OCc1ccccc1`, the results for the pIC50 with HL-60 and with HeLa were 7.14 and 6.96, respectively. Also, the inhibition in vivo at 100 µmol/kg in the series with CCRF S-180 [1] came to 47.1%. Moreover, the Activity with CCRF S-180 [4] is 1.298 g; in the series on CCRF S-180 [5], 1.011 g; with CCRF S-180 [6], 0.938 g; in the series on Mus musculus [7], “Non-toxic”; with Mus musculus [8], “Non-toxic”. The Papp A→B at 2 h in [2] turned out to be 17.2 ×10⁻⁶ cm/s. The Papp B→A at 2 h in series [3] was 7.12 ×10⁻⁶ cm/s. In addition, in series [9], the LD50 at 168 h is > 540 mg/kg. Besides, the survival in [10] was found to be 100%.
Consider `NC(=O)C[C@H](NC(=O)c1cc2ccccc2cn1)C(=O)OCc1ccccc1`, for which the pIC50 was 7.06 in the series on HL-60 and 6.66 in the series on HeLa. Also, the inhibition in vivo at 100 µmol/kg with CCRF S-180 [1] came out at 36.7%.
Regarding `Nc1ccn([C@@H]2O[C@H](CO)[C@@H](O)[C@@H]2O)c(=O)n1` [CYTARABINE], in the series with CCRF S-180 [1], the inhibition in vivo at 100 µmol/kg is 54.8%. For the same compound, the Activity in the series on CCRF S-180 [11] stood at 0.814 g.
